Our source for the Ki, inhibition and Activity values is ChEMBL document CHEMBL1144033, “Novel trans-3,4-dimethyl-4-(3-hydroxyphenyl)piperidines as mu opioid receptor antagonists with improved opioid receptor selectivity profiles” (Bioorg Med Chem Lett, 2008).

Structures are written as SMILES. Activity calls are given as the source filed them. The calls are words filed in the database; no cut-off is given here.

Experiment [1] concerns the target T1, Delta-type opioid receptor (Homo sapiens, UniProt P41143). The experiment can be described thus: Displacement of [3H]diprenorphine from human cloned delta opioid receptor. On the technique in general: Loss of bound radioactivity is the signal in a displacement assay; it reports binding, not function.
Experiment [2] deals with T2, Kappa-type opioid receptor (Homo sapiens, UniProt P41145). The experiment can be described thus: Displacement of [3H]diprenorphine from human cloned kappa opioid receptor at 10 uM.
T2 sequence (P41145 whole entry): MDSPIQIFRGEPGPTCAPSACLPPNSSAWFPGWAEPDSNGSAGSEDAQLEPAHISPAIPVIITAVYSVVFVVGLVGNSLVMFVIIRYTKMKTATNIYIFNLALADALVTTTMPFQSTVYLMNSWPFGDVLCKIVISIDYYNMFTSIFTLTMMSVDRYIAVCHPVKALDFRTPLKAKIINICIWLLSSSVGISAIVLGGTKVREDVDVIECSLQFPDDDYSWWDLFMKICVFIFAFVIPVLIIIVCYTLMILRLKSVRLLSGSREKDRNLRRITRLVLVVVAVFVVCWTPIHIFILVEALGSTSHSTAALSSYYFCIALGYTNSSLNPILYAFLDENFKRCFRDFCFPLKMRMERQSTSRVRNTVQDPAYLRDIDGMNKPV
Experiment [3] deals with T2, Kappa-type opioid receptor. Put plainly: Displacement of [3H]diprenorphine from human cloned kappa opioid receptor.
Experiment [4] relates to Mus musculus. Put plainly: Antagonist activity on morphine-induced gastrointestinal antitransit effect in Swiss Webster mouse at 0.1 mg/kg, sc after 1 hr. The experiment is classed as functional. More on the design: scale not given: the % may be the effect or the level left. As to conditions: route subcutaneous. In outline:
(§1)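 Male Swiss-Webster mice (20-25 g), fasted overnight, got vehicle (10% DMSO:20% cremophor EL:70% saline) or compound s.c. Morphine (3 mg/kg s.c.) followed 25 min later. After a further 10 min, mice received 0.3 mL charcoal meal (charcoal:flour:water 1:2:8, w/w/v). Small intestine removed 25 min later; %GIT = charcoal leading-edge distance/intestine length ×100.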

Experiment [5] has as its target Mu-type opioid receptor (Homo sapiens) (UniProt P35372). The experiment can be described thus: Displacement of [3H]diprenorphine from human cloned mu opioid receptor at 10 uM.
Experiment [6] has as its target T1, Delta-type opioid receptor. The experiment can be described thus: Displacement of [3H]diprenorphine from human cloned delta opioid receptor at 10 uM.
Experiment [7] relates to Mus musculus. Put plainly: Antagonist activity on morphine-induced gastrointestinal antitransit effect in Swiss Webster mouse at 1 mg/kg, sc after 1 hr. To be noted: route subcutaneous. The experiment is classed as functional. Also on record: scale not given: the % may be the effect or the level left. The method in brief: as §1
Experiment [8] deals with Mus musculus. The experiment can be described thus: Antagonist activity on morphine-induced physical dependence in Swiss Webster mouse at 10 mg/kg, po. The experiment is classed as functional, organism-based. More on the design: dose 10 mg/kg.
Experiment [9] has as its system Mus musculus. The experiment can be described thus: Antagonist activity on morphine-induced gastrointestinal antitransit effect in Swiss Webster mouse at 0.3 mg/kg, po after 1 hr. It counts as functional, organism-based. More on the design: dose 0.3 mg/kg.

T1 sequence (P41143 whole entry): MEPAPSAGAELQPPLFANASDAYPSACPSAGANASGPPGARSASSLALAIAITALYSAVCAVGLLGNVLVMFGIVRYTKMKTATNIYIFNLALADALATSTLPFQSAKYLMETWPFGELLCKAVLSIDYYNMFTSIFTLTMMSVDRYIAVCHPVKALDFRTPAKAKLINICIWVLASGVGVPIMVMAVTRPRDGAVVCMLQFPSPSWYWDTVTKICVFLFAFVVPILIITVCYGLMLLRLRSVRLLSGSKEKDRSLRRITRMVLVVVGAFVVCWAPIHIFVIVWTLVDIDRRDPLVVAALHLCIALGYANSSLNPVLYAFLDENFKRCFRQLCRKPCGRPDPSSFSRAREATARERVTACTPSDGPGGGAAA
Sequence of Mu-type opioid receptor (Homo sapiens) (P35372 whole entry): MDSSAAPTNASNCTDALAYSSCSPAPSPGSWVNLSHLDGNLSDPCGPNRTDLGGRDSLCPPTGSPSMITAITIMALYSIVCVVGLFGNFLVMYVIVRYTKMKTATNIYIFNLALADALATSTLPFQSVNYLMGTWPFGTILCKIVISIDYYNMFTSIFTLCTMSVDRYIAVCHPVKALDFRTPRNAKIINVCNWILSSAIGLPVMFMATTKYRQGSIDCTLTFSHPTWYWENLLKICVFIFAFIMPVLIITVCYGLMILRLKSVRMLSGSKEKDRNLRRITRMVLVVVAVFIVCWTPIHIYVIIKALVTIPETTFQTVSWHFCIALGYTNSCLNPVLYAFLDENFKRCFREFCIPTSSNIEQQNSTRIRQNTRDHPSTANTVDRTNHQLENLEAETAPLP

A word on the Ki: it is a measure of affinity in units of concentration, obtained from inhibition or displacement. A word on the inhibition: it is the change of the read-out against control, counted positive when it falls. As for `CCN(C(=O)CCN1CC[C@@](C)(c2cccc(O)c2)[C@@H](C)C1)[C@@H](Cc1ccccc1)C(=O)O`, the inhibitory constant (Ki) in [1] was 510 nM. In addition, the inhibition in experiment [2] worked out at 44%.

As to `C[C@H]1CN(C[C@H](Cc2ccccc2)C(=O)NCC(=O)O)CC[C@@]1(C)c1cccc(O)c1` [ALVIMOPAN], the Ki is 100 nM in [3] and 12 nM in experiment [1]. The Activity in experiment [4] is given as 69%.

For the compound `C[C@H]1CN(C[C@H](Cc2ccccc2)C(=O)N[C@@H](Cc2cccc3ccccc23)C(=O)O)CC[C@@]1(C)c1cccc(O)c1`, the Ki in experiment [3] is 83 nM; in experiment [1] it was 31 nM.

As for `C[C@H]1CN(CCC(=O)N(Cc2ccc(-c3ccccc3)cc2)[C@@H](Cc2ccccc2)C(=O)O)CC[C@@]1(C)c1cccc(O)c1`, the inhibition constant Ki was 230 nM in experiment [3] and 52 nM in experiment [1].

`C[C@H]1CN(CCC(=O)N[C@@H](CCc2ccccc2)C(=O)O)CC[C@@]1(C)c1cccc(O)c1`: the inhibitory constant (Ki) in experiment [3] was 690 nM; in experiment [1], 360 nM.

With `C[C@H]1CN(C[C@H](Cc2ccccc2)C(=O)N[C@@H](CCC(=O)O)C(=O)O)CC[C@@]1(C)c1cccc(O)c1`, affinity in experiment [1] was put at a Ki of 360 nM. This compound had an inhibition in experiment [2] of 26%.

Take `C[C@H](NC(=O)[C@@H](Cc1ccccc1)CN1CC[C@@](C)(c2cccc(O)c2)[C@@H](C)C1)C(=O)O`: the inhibition constant Ki in experiment [3] was determined as 67 nM; in experiment [1], 22 nM.

Consider `C[C@H]1CN(CCC(=O)N(Cc2ccccc2)[C@@H](Cc2ccccc2)C(=O)O)CC[C@@]1(C)c1cccc(O)c1`, for which the Ki in experiment [3] turned out to be 550 nM; in experiment [1], 39 nM.

Regarding `C[C@H]1CN(C[C@H](Cc2ccccc2)C(=O)N[C@@H](Cc2ccc(-c3ccccc3)cc2)C(=O)O)CC[C@@]1(C)c1cccc(O)c1`, the figures for the Ki in [3] and in [1] were 160 nM and 8.3 nM, respectively.

As to `C[C@H]1CN(CCC(=O)NCC(=O)O)CC[C@@]1(C)c1cccc(O)c1`, the inhibition in experiment [5] is 20%; in experiment [2] it was 4%; in experiment [6], 5%.

In experiment [1], `C[C@H]1CN(C[C@H](Cc2ccccc2)C(=O)N[C@@H](CC(=O)O)C(=O)O)CC[C@@]1(C)c1cccc(O)c1` displayed a Ki of 500 nM. For the same compound, in experiment [2], the inhibition stood at 27%.

As to `C[C@@H](NC(=O)[C@@H](Cc1ccccc1)CN1CC[C@@](C)(c2cccc(O)c2)[C@@H](C)C1)C(=O)O`, the figures for the Ki in [3] and in experiment [1] were 910 nM and 74 nM, respectively.

Regarding `C[C@H]1CN(C[C@H](Cc2ccccc2)C(=O)N[C@@H](Cc2ccccc2)C(=O)O)CC[C@@]1(C)c1cccc(O)c1`, the Ki in experiment [3] was determined as 250 nM; in experiment [1], 15 nM.

Consider `C[C@H]1CN(C[C@H](Cc2ccccc2)C(=O)N[C@@H](CC2CCCCC2)C(=O)O)CC[C@@]1(C)c1cccc(O)c1`, for which the Ki in experiment [3] was 720 nM; in experiment [1] it was 15 nM.

In [3], `C[C@H]1CN(CCC(=O)N(CCc2ccccc2)[C@@H](Cc2ccccc2)C(=O)O)CC[C@@]1(C)c1cccc(O)c1` showed a Ki of 1200 nM.

`C[C@H]1CN(CCC(=O)N[C@@H](CCCCN)C(=O)O)CC[C@@]1(C)c1cccc(O)c1`: the inhibition was found to be 45% in experiment [5], 3% in experiment [2] and 11% in experiment [6].

Take `C[C@H]1CN(CCC(=O)N[C@@H](Cc2ccccc2)C(=O)O)CC[C@@]1(C)c1cccc(O)c1`: the Ki in experiment [1] was 990 nM. Further, in experiment [2], the inhibition was determined as 39%.

For the compound `C[C@H]1CN(C[C@H](Cc2ccccc2)C(=O)N[C@@H](CCCCN)C(=O)O)CC[C@@]1(C)c1cccc(O)c1`, the Activity in [7] came out at 82%; in [4], 64%. Moreover, the result in [8] was inactive. In addition, in [9], the result was Active.

For the compound `C[C@H]1CN(CCC(=O)N[C@@H](Cc2ccc(-c3ccccc3)cc2)C(=O)O)CC[C@@]1(C)c1cccc(O)c1`, the Ki in [3] is 1100 nM; in [1] it was 160 nM.

For `C[C@H]1CN(CCC(=O)N(CC2CC2)[C@@H](Cc2ccccc2)C(=O)O)CC[C@@]1(C)c1cccc(O)c1`, the values for the inhibitory constant (Ki) in experiment [3] and in [1] were 2200 nM and 100 nM, respectively.

For `CC(C)CN(C(=O)CCN1CC[C@@](C)(c2cccc(O)c2)[C@@H](C)C1)[C@@H](Cc1ccccc1)C(=O)O`, the Ki in experiment [3] is 2200 nM.

Consider `C[C@H]1CN(C[C@H](Cc2ccccc2)C(=O)N[C@@H](CCc2ccccc2)C(=O)O)CC[C@@]1(C)c1cccc(O)c1`, for which the Ki in experiment [3] turned out to be 510 nM; in experiment [1], 10 nM.

Consider `C[C@H]1CN(CCC(=O)N(c2ccccc2)[C@@H](Cc2ccccc2)C(=O)O)CC[C@@]1(C)c1cccc(O)c1`, for which the inhibitory constant (Ki) in [3] came out at 1400 nM; in experiment [1] it was 67 nM.

For `C[C@H]1CN(CCC(=O)N(C)[C@@H](Cc2ccccc2)C(=O)O)CC[C@@]1(C)c1cccc(O)c1`, affinity in [1] was put at a Ki of 620 nM. In addition, the inhibition in experiment [2] worked out at 35%.

Regarding `C[C@H]1CN(CCC(=O)N[C@@H](CC2CCCCC2)C(=O)O)CC[C@@]1(C)c1cccc(O)c1`, in experiment [1], the affinity, expressed as Ki, was 170 nM. The same compound had an inhibition in [2] of 44%.

For `C[C@H]1CN(CCC(=O)N(Cc2cccc(Cl)c2)[C@@H](Cc2ccccc2)C(=O)O)CC[C@@]1(C)c1cccc(O)c1`, the inhibition constant (Ki) in experiment [3] turned out to be 460 nM; in [1], 24 nM.

As for `C[C@H]1CN(C[C@H](Cc2ccccc2)C(=O)N[C@@H](Cc2ccc3ccccc3c2)C(=O)O)CC[C@@]1(C)c1cccc(O)c1`, the figures for the Ki in experiment [3] and in [1] were 240 nM and 3.2 nM, respectively.
